These results are taken from ChEMBL document CHEMBL3243970, “Synthesis and biological activity of some derivatives of thiochroman-4-one and tetrahydrothiapyran-4-one” (1977).

The source made the active and inactive calls. The calls are words filed in the database; no cut-off is given here.

The test system of assay [1] is Bacillus subtilis. As to the kind of experiment: Antimicrobial activity against Bacillus subtilis assessed as growth inhibition at 91 ug/ml after 24 hrs by spectrophotometry. The note with it: read-out: GI. Type of assay: functional. The procedure, abridged: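 Primary screen of Bacillus subtilis growth in the presence of test compound at 91 µg/mL.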
For assay [2], the system named is KB. As to the kind of experiment: Cytotoxicity against human KB cells assessed as growth inhibition at 12.5 ug/ml after 24 hrs by crystal violet staining method. In kind it is functional. The note with it: read-out: GI.
Assay [3] concerns L1210 (Mus musculus). As to the kind of experiment: Potentiation of actinomycin D-induced antitumor activity against mouse L1210 cells allografted in BDF1 mouse administered ip on days 2 to 6 post challenge relative to control.
The subject of assay [4] is Bacillus subtilis. As to the kind of experiment: Antimicrobial activity against Bacillus subtilis assessed as growth inhibition at 75 ug/ml after 24 hrs by spectrophotometry. In kind it is functional. To be noted: read-out: GI.
Assay [5] concerns Pseudomonas fluorescens. As to the kind of experiment: Antimicrobial activity against Pseudomonas fluorescens assessed as growth inhibition at 75 ug/ml after 24 hrs by spectrophotometry. In kind it is functional. To be noted: read-out: GI.
In assay [6] the test system is L1210 (Mus musculus). As to the kind of experiment: Potentiation of mitomycin C-induced antitumor activity against mouse L1210 cells allografted in BDF1 mouse administered ip on days 2 to 6 post challenge relative to control.
Assay [7] deals with Bacillus subtilis. As to the kind of experiment: Antimicrobial activity against Bacillus subtilis assessed as growth inhibition after 24 hrs by spectrophotometry. Type of assay: functional, organism-based.
Assay [8] relates to KB. The assay can be described thus: Cytotoxicity against human KB cells assessed as growth inhibition after 24 hrs by crystal violet staining method. Type of assay: functional, cell-based.
Assay [9] relates to Pseudomonas fluorescens. As to the kind of experiment: Antimicrobial activity against Pseudomonas fluorescens assessed as growth inhibition after 24 hrs by spectrophotometry. Type of assay: functional, organism-based.
The subject of assay [10] is Pseudomonas fluorescens. The assay can be described thus: Antimicrobial activity against Pseudomonas fluorescens assessed as growth inhibition at 91 ug/ml after 24 hrs by spectrophotometry. In kind it is functional. The note with it: read-out: GI.
Assay [11] has as its system KB. As to the kind of experiment: Cytotoxicity against human KB cells assessed as growth inhibition at 50 ug/ml after 24 hrs by crystal violet staining method. To be noted: read-out: GI. In kind it is functional.

Consider `O=S1(=O)Cc2cnoc2-c2ccccc21`, for which, in the assay with Bacillus subtilis [1], the inhibition of growth at 91 µg/mL worked out at 0%.
Usually T/C stands for the ratio of treated to control. Take `c1ccc2c(c1)SCc1cn[nH]c1-2`: the inhibition of growth at 12.5 µg/mL in the assay on KB [2] was determined as 28%. In addition, the outcome in the assay with L1210 (Mus musculus) [3] was inactive. The inhibition of growth at 75 µg/mL in the assay with Bacillus subtilis [4] is 100%; in the assay on Pseudomonas fluorescens [5], 0%. Also, the T/C in the assay on L1210 (Mus musculus) [6] is 10%.
`c1ccc(-n2ncc3c2-c2ccccc2SC3)cc1`: the “growth inhibition (GI)” value with Bacillus subtilis [7], in the assay on KB [8] and in the assay on Pseudomonas fluorescens [9] was “inactive” in each case.
On to `c1n[nH]c2c1CSCC2`, for which the inhibition of growth at 91 µg/mL in the assay with Bacillus subtilis [1] and in the assay on Pseudomonas fluorescens [10] was 0% throughout.
With `c1ccc2c(c1)SCc1cnoc1-2`, the inhibition of growth at 91 µg/mL was 100% in the assay on Bacillus subtilis [1] and 0% in the assay on Pseudomonas fluorescens [10]. Besides, in the assay with KB [11], the inhibition of growth at 50 µg/mL worked out at 100%.
Consider `O=C1NN=C2CCSCC12` (centres undefined), for which the inhibition of growth at 91 µg/mL with Bacillus subtilis [1] and in the assay on Pseudomonas fluorescens [10] was 0% throughout.
In the case of `O=S1(=O)Cc2c[n+]([O-])n(-c3ccccc3)c2-c2ccccc21`, the inhibition of growth at 91 µg/mL in the assay on Bacillus subtilis [1] and in the assay on Pseudomonas fluorescens [10] was 0% each time.
Take `O=c1[nH]n(-c2ccccc2)c2c1CSCC2`: the inhibition of growth at 91 µg/mL with Bacillus subtilis [1] and with Pseudomonas fluorescens [10] was 0% in each case.
For `O=S1(=O)Cc2cn[nH]c2-c2ccccc21`, in the assay on Bacillus subtilis [1], the inhibition of growth at 91 µg/mL was 0%.
In the case of `O=C1CCS(=O)(=O)c2ccccc21`, the inhibition of growth at 91 µg/mL in the assay on Bacillus subtilis [1] amounted to 100%; with Pseudomonas fluorescens [10] it was 0%. Further, in the assay on KB [11], the inhibition of growth at 50 µg/mL came out at 17%.
